Active and inactive are the calls of the source. The calls are words filed in the database; no cut-off is given here.
Columns and labels:
[1] = Cytotoxicity against HEK293T cells assessed as reduction in cell viability after 48 hrs by MTT assay; assay type: cell-based, HEK-293T; conditions: human
HeLa [2] = assay: Cell cycle arrest in human HeLa cells assessed as accumulation at S phase at 0.040 uM after 24 hrs by propidium iodide staining based flow cytometric analysis (reference value: 17.46%); assay type: functional
Summary of the method: (§1)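 HepG2 and HeLa cells were exposed to 0, 0.020, 0.040, 0.060, 0.080 or 0.10 µM for 6, 12 or 24 h. DNA content was stained with propidium iodide and analysed by flow cytometry to give the percentage of cells in G0/G1, S and G2/M phases; sub-G1 cells were also recorded.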

HeLa [3] = assay: Cell cycle arrest in human HeLa cells assessed as accumulation at G2/M phase at 0.040 uM after 24 hrs by propidium iodide staining based flow cytometric analysis (reference value: 17.72%); assay type: functional; summary of the method: as §1
HeLa [4] = assay: Cell cycle arrest in human HeLa cells assessed as accumulation at S phase at 0.060 uM after 24 hrs by propidium iodide staining based flow cytometric analysis (reference value: 17.46%); assay type: functional; summary of the method: as §1
HeLa [5] = assay: Cell cycle arrest in human HeLa cells assessed as accumulation at G2/M phase at 0.080 uM after 24 hrs by propidium iodide staining based flow cytometric analysis (reference value: 17.72%); assay type: functional; summary of the method: as §1
HeLa [6] = assay: Cell cycle arrest in human HeLa cells assessed as accumulation at S phase at 0.10 uM after 24 hrs by propidium iodide staining based flow cytometric analysis (reference value: 17.46%); assay type: functional; summary of the method: as §1
HepG2 [7] = assay: Cell cycle arrest in human HepG2 cells assessed as accumulation at S phase at 0.040 uM after 24 hrs by propidium iodide staining based flow cytometric analysis (reference value: 20.40%); assay type: functional; summary of the method: as §1
HepG2 [8] = assay: Cell cycle arrest in human HepG2 cells assessed as accumulation at S phase at 0.080 uM after 24 hrs by propidium iodide staining based flow cytometric analysis (reference value: 20.40%); assay type: functional; summary of the method: as §1
HepG2 [9] = assay: Cell cycle arrest in human HepG2 cells assessed as accumulation at S phase at 0.10 uM after 24 hrs by propidium iodide staining based flow cytometric analysis (reference value: 20.40%); assay type: functional; summary of the method: as §1
HeLa [10] = assay: Induction of apoptosis in human HeLa cells assessed as viable cells at 0.020 uM after 24 hrs by Annexin V-FITC/propidium iodide staining based flow cytometric analysis (reference value: 88.6%); assay type: functional; conditions: read-out: Activity
Summary of the method: (§2)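 HepG2 and HeLa cells were exposed to 0, 0.02, 0.040, 0.060, 0.080 and 0.10 µM for 6, 12 and 24 h. Cells were double-stained with Annexin V-FITC/PI and read by flow cytometry. Apoptotic rate was the percentage of FITC-positive cells, counting early plus late apoptotic.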

HeLa [11] = assay: Induction of apoptosis in human HeLa cells assessed as necrotic cells at 0.040 uM after 24 hrs by Annexin V-FITC/propidium iodide staining based flow cytometric analysis (reference value: 0.242%); assay type: functional; summary of the method: as §2
HeLa [12] = assay: Induction of apoptosis in human HeLa cells assessed as necrotic cells at 0.060 uM after 24 hrs by Annexin V-FITC/propidium iodide staining based flow cytometric analysis (reference value: 0.242%); assay type: functional; summary of the method: as §2
HeLa [13] = assay: Induction of apoptosis in human HeLa cells assessed as viable cells at 0.060 uM after 24 hrs by Annexin V-FITC/propidium iodide staining based flow cytometric analysis (reference value: 88.6%); assay type: functional; conditions: read-out: Activity; summary of the method: as §2
HeLa [14] = assay: Induction of apoptosis in human HeLa cells assessed as early apoptotic cells at 0.080 uM after 24 hrs by Annexin V-FITC/propidium iodide staining based flow cytometric analysis (reference value: 6.17%); assay type: functional; summary of the method: as §2
HepG2 [15] = assay: Induction of apoptosis in human HepG2 cells assessed as late apoptotic cells at 0.040 uM after 24 hrs by Annexin V-FITC/propidium iodide staining based flow cytometric analysis (reference value: 2.93%); assay type: functional; summary of the method: as §2
HepG2 [16] = assay: Induction of apoptosis in human HepG2 cells assessed as early apoptotic cells at 0.080 uM after 24 hrs by Annexin V-FITC/propidium iodide staining based flow cytometric analysis (reference value: 2.31%); assay type: functional; summary of the method: as §2
HepG2 [17] = assay: Induction of apoptosis in human HepG2 cells assessed as late apoptotic cells at 0.080 uM after 24 hrs by Annexin V-FITC/propidium iodide staining based flow cytometric analysis (reference value: 2.93%); assay type: functional; summary of the method: as §2
HepG2 [18] = assay: Induction of apoptosis in human HepG2 cells assessed as late apoptotic cells at 0.10 uM after 24 hrs by Annexin V-FITC/propidium iodide staining based flow cytometric analysis (reference value: 2.93%); assay type: functional; summary of the method: as §2
HeLa [19] = assay: Antitumor activity against human HeLa cells xenografted in nude mouse assessed as tumor weight at 20 mg/kg, ip after 14 days (reference value: 1.54 g); assay type: functional
Mus musculus [20] = assay: Toxicity in nude mouse xenografted with human HeLa cells assessed as change in mouse liver weight at 10 to 20 mg/kg, ip after 14 days; assay type: organism-based; conditions: in vivo, 336 h
Bos taurus = species: Bos taurus; assay: Inhibition of colchicine binding to calf brain tubulin preincubated for 1 hr followed by colchicine addition measured after 1 hr by UPLC-MS/MS analysis
[21] = Selectivity index, ratio of CC50 for HEK293T cells to GI50 for human A549 cells; assay type: toxicity; conditions: HEK293T cells and A549 cells, read-out: Selectivity Index
Summary of the method: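 Ratio CC50/GI50: CC50 is the concentration reducing non-tumour 293T cell proliferation by 50%; GI50 is the concentration reducing cancer cell proliferation by 50%.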

HeLa [22] = assay: Antitumor activity against human HeLa cells xenografted in nude mouse assessed as relative tumor growth inhibition at 20 mg/kg, ip after 14 days (reference value: 59.92%); assay type: functional; conditions: 336 h, read-out: TGI
HeLa [23] = assay: Antitumor activity against human HeLa cells xenografted in nude mouse assessed as loose and irregular arrangement of tumor cells at 10 to 20 mg/kg, ip after 14 days by hematoxylin and eosin staining based microscopic analysis; assay type: functional, organism-based
Summary of the method: (§3)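 Excised tumours and heart, liver, kidney and spleen were H&E-stained and examined microscopically. Tumour scoring covered cell arrangement and necrosis. Organ scoring covered inflammatory infiltration, edema, necrosis and cell morphology.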

Mus musculus [24] = assay: Nephrotoxicity in nude mouse xenografted with human HeLa cells assessed as cellular inflammatory infiltration in kidney at 10 to 20 mg/kg, ip after 14 days by hematoxylin and eosin staining based microscopic analysis; assay type: toxicity, organism-based; conditions: in vivo, 336 h
Mus musculus [25] = assay: Hepatotoxicity in nude mouse xenografted with human HeLa cells assessed as necrosis in liver at 10 to 20 mg/kg, ip after 14 days by hematoxylin and eosin staining based microscopic analysis; assay type: toxicity, organism-based; conditions: in vivo, 336 h
Summary of the method: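 HeLa xenograft nude mice with tumours near 100 mm³, randomised to four groups of 28 mice in total. Dosing was intraperitoneal: vehicle, CA-4 10 mg/kg, or test compound at 10 or 20 mg/kg, continued for 14 days. Heart, liver, kidney and spleen were then H&E-stained and examined for inflammatory infiltration, edema, necrosis and cell morphology.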

Mus musculus [26] = assay: Cardiotoxicity in nude mouse xenografted with human HeLa cells assessed as necrosis in heart at 10 to 20 mg/kg, ip after 14 days by hematoxylin and eosin staining based microscopic analysis; assay type: toxicity, organism-based; conditions: in vivo, 336 h; summary of the method: as §3
Mus musculus [27] = assay: Cardiotoxicity in nude mouse xenografted with human HeLa cells assessed as morphological changes in heart cells at 10 to 20 mg/kg, ip after 14 days by hematoxylin and eosin staining based microscopic analysis; assay type: toxicity, organism-based; conditions: in vivo, 336 h; summary of the method: as §3

COc1cccc(C2=NN(C(=O)c3ccc(C)nc3)C(c3cn(C)c4ccc(OC)cc34)C2)c1 (stereo not drawn)
CC50 at 48 h [1]: > 300 µM
Activity (HeLa [2]): 7.43%
Activity (HeLa [3]): 27.81%
Activity (HeLa [4]): 16.47%
Activity (HeLa [5]): 71.2%
Activity (HeLa [6]): 17.88%
Activity (HepG2 [7]): 21.59%
Activity (HepG2 [8]): 28.38%
Activity (HepG2 [9]): 27.64%
viability at 0.02 µM (HeLa [10]): 88.7%
Activity (HeLa [11]): 0.512%
Activity (HeLa [12]): 0.484%
viability at 0.06 µM (HeLa [13]): 66.9%
Activity (HeLa [14]): 30.2%
Activity (HepG2 [15]): 6.24%
Activity (HepG2 [16]): 9.61%
Activity (HepG2 [17]): 6.01%
Activity (HepG2 [18]): 8.33%
Activity (HeLa [19]): 0.53 g
Activity (Mus musculus [20]): Non-Toxic
inhibition (Bos taurus): Active
selectivity ratio [21]: 3 to 10
inhibition in vivo at 20 mg/kg (HeLa [22]): 61.5%
Activity (HeLa [23]): Active
Activity (Mus musculus [24]): Non-Toxic
Activity (Mus musculus [25]): Non-Toxic
Activity (Mus musculus [26]): Non-Toxic
Activity (Mus musculus [27]): Non-Toxic

Reference: ChEMBL document CHEMBL4270573, “Novel nicotinoyl pyrazoline derivates bearing N-methyl indole moiety as antitumor agents: Design, synthesis and evaluation” (Eur J Med Chem, 2018)
